According to ChEMBL document CHEMBL1151719, “Discovery of a "true" aspirin prodrug” (J Med Chem, 2008):
pIC50: −log10 of the molar value.

Tests used:
[1] = system: Plasma; test: Stability in 10% human plasma assessed as aspirin yield at pH 7.4; format: ADME, cell-free
How it was run: (§1)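 Pooled plasma or serum from centrifuged citrated human venous blood, diluted with pH 7.4 phosphate buffer (whole blood undiluted), preheated to 37 ± 0.5 °C. Ester added from acetonitrile at 5 × 10^-5 M. Aliquots were quenched in 2% ZnSO4 in MeCN/H2O (1:1), centrifuged, and analysed by gradient C18 HPLC (230 nm) until the parent was consumed. Fit to first-order decay; triplicate.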

[2] = Stability in 10% human plasma assessed as half life of hydrolysis at pH 7.4; format: ADME, cell-free; how it was run: as §1
[3] = target: Cholinesterase (Homo sapiens) (UniProt P06276); test: Activity of BuChE in 10% human plasma; format: cell-free; design: Vmax(app): unit not given here
Sequence of Cholinesterase (Homo sapiens) (P06276 whole entry): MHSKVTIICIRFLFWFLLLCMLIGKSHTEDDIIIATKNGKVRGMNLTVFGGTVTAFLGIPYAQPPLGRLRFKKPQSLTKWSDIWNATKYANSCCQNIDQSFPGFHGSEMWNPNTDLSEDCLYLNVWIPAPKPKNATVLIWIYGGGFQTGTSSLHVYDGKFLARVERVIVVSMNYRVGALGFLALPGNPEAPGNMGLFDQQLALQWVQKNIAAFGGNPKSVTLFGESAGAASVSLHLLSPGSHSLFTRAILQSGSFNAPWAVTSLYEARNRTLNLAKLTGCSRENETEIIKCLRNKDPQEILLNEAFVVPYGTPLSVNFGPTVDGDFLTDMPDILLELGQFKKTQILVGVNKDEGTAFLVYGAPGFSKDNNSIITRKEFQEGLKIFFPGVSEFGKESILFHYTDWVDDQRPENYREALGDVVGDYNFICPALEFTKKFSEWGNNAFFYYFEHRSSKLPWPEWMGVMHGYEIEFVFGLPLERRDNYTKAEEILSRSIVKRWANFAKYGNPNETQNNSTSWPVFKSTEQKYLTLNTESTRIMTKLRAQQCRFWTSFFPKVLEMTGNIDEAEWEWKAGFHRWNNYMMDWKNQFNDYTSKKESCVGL
How it was run: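 Citrated human venous blood was centrifuged, and the pooled plasma or serum was diluted with phosphate buffer pH 7.4. Whole blood was used undiluted. Ester substrate at 5 × 10^-5 M was added from acetonitrile and incubated at 37 °C. Timed aliquots were quenched in ZnSO4 in MeCN/H2O and analysed by HPLC at 230 nm. Apparent KM and Vmax were fitted to the integrated Michaelis-Menten equation. Triplicate.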

[4] = system: Platelet; test: Inhibition of arachidonic acid-induced platelet aggregation in whole blood at 100 uM; format: functional
How it was run: (§2)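 Citrated human whole blood (500 µL) diluted with 500 µL saline, equilibrated 10 min at 37 °C, then pre-incubated 10 min with stirring with test compound added in DMSO (10 µL). Aggregation triggered by arachidonic acid (0.5 mM); impedance read over 6 min. Inhibition tested over 5-100 µM; fit by nonlinear regression.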

[5] = system: Platelet; test: Inhibition of arachidonic acid-induced platelet aggregation in whole blood; format: functional, tissue-based; how it was run: as §2
[6] = Stability in 30% human plasma assessed as half life of hydrolysis at pH 7.4 in presence of 10 uM BuChE inhibitor iso-OMPA; format: ADME, cell-free; conditions: pH 7.4, with iso-OMPA (BuChE inhibitor)
How it was run: (§3)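 Pooled citrated human plasma was diluted to 30% with phosphate buffer pH 7.4. Inhibitor was preincubated for 5 min before adding ester (5 × 10^-5 M) at 37 °C. Lines 15-16 used plasma from a donor with dibucaine-resistant BuChE. Timed aliquots were quenched with ZnSO4 in MeCN/H2O, and parent and aspirin were measured by HPLC at 230 nm. kobs came from exponential decay. Three determinations, mean ± SD.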

[7] = Stability in whole blood assessed as half life of hydrolysis at pH 7.4; format: ADME, tissue-based; how it was run: as §1
[8] = Stability in 30% human plasma assessed as half life of hydrolysis at pH 7.4 in presence of 2 mM arylesterase inhibitor EDTA; format: ADME, cell-free; conditions: pH 7.4, with EDTA (arylesterase inhibitor); how it was run: as §3
[9] = system: Plasma; test: Stability in 30% human plasma assessed as aspirin yield at pH 7.4 in presence of 10 uM carboxylesterase inhibitor BNPP; format: ADME, cell-free
How it was run: (§4)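 Diluted human plasma (30%, pH 7.4, 37 °C) pre-incubated 5 min with inhibitor (EDTA 2 mM or BNPP 10 µM) before ester addition at 5 × 10^-5 M from acetonitrile. ZnSO4/MeCN quench, then HPLC of ester and aspirin. First-order fit; three determinations.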

[10] = (§5) Stability in 50% human plasma assessed as half life of hydrolysis at pH 7.4; format: ADME, cell-free; conditions: 50% human plasma
How it was run: (§6)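 Ester at 5 × 10^-5 M, added from acetonitrile, was incubated at 37 °C in pooled citrated human plasma diluted to 50% with phosphate buffer pH 7.4. Aliquots were deproteinised with ZnSO4 in MeCN/H2O and the remaining ester was quantified by HPLC at 230 nm. The rate constant came from an exponential decay fit. Triplicate.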

[11] = Stability in 30% human plasma assessed as half life of hydrolysis at pH 7.4 in presence of 0.1 uM AChE inhibitor BW284c51; format: ADME, cell-free; conditions: pH 7.4, with BW284c51 (AChE inhibitor); how it was run: as §3
[12] = system: Plasma; test: Stability in 30% human plasma assessed as aspirin yield at pH 7.4 in presence of 20 uM BuChE subtype inhibitor dibucaine; format: ADME, cell-free; how it was run: as §3
[13] = system: Plasma; test: Stability in 30% plasma from patient with dubucaine-insensitive BuChE assessed as aspirin yield at pH 7.4 in presence of 20 uM BuChE inhibitor dibucaine; format: ADME, cell-free; conditions: human; how it was run: as §3
[14] = system: Plasma; test: Stability in 30% human plasma assessed as aspirin yield at pH 7.4 in presence of 2 mM arylesterase inhibitor EDTA; format: ADME, cell-free; how it was run: as §4
[15] = Stability in 30% human plasma assessed as half life of hydrolysis at pH 7.4 in presence of 20 uM dubucaine-insensitive BuChE subtype inhibitor dibucaine; format: ADME, cell-free; conditions: pH 7.4, with dibucaine; how it was run: as §3
[16] = Stability in 30% human plasma assessed as half life of hydrolysis at pH 7.4 in presence of 20 uM BuChE subtype inhibitor dibucaine; format: ADME, cell-free; conditions: pH 7.4, with dibucaine (BuChE subtype inhibitor); how it was run: as §3
[17] = Stability in whole blood assessed as aspirin yield at pH 7.4; format: ADME, tissue-based; how it was run: as §1
[18] = Stability in 10% rat plasma assessed as half life of hydrolysis at pH 7.4; format: ADME, cell-free
[19] = system: Serum; test: Stability in 50% human serum assessed as aspirin yield at pH 7.4; format: ADME, cell-free; how it was run: as §1
[20] = Stability in 30% human plasma assessed as half life of hydrolysis at pH 7.4 in presence of 20 uM cholinesterase inhibitor eserine; format: ADME, cell-free; conditions: pH 7.4, with eserine (cholinesterase inhibitor); how it was run: as §3
[21] = system: Plasma; test: Stability in 30% human plasma assessed as aspirin yield at pH 7.4 in presence of 100 uM AChE inhibitor BW284c51; format: ADME, cell-free; how it was run: as §3
[22] = system: Plasma; test: Stability in 50% human plasma assessed as aspirin yield at pH 7.4; format: ADME, cell-free; how it was run: as §1
[23] = Stability in 30% human plasma assessed as half life of hydrolysis at pH 7.4 in presence of 100 uM AChE inhibitor BW284c51; format: ADME, cell-free; conditions: pH 7.4, with BW284c51 (AChE inhibitor); how it was run: as §3
[24] = Stability in 30% human plasma assessed as half life of hydrolysis at pH 7.4 in presence of 10 uM carboxylesterase inhibitor BNPP; format: ADME, cell-free; conditions: pH 7.4, with BNPP (carboxylesterase inhibitor); how it was run: as §3
[25] = target: Butyrylcholinesterase (Rattus norvegicus) (UniProt Q9JKC1); test: Activity of BuChE in 10% rat plasma
Sequence of Butyrylcholinesterase (Rattus norvegicus) (Q9JKC1 as listed by the source): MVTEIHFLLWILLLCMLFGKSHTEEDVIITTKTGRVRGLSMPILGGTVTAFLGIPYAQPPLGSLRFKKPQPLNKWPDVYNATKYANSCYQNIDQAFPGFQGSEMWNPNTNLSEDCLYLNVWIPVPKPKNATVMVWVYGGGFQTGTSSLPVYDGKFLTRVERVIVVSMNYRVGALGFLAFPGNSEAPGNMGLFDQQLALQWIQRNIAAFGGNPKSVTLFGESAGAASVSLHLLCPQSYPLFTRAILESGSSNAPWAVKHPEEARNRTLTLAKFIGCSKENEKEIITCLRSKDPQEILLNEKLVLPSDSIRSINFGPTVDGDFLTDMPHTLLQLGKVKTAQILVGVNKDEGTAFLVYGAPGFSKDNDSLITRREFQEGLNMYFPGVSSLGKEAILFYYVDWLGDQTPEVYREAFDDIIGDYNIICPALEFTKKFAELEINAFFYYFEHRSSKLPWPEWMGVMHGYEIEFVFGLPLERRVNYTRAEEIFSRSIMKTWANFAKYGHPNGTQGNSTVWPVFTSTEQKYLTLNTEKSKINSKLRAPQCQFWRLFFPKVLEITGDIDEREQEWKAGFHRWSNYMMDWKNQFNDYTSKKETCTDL

[26] = Stability in 50% human serum assessed as half life of hydrolysis at pH 7.4; format: ADME, cell-free; how it was run: as §1
[27] = system: Plasma; test: Stability in 30% human plasma assessed as aspirin yield at pH 7.4; format: ADME, cell-free; how it was run: as §1
[28] = system: Plasma; test: as §5; format: ADME, cell-free; conditions: plasma; how it was run: as §6
[29] = Stability in 30% human plasma assessed as half life of hydrolysis at pH 7.4; format: ADME, cell-free; how it was run: as §1

## CC(=O)Oc1ccccc1C(=O)O[C@H]1CO[C@H]2[C@@H]1OC[C@H]2O
[1]
  Activity: 3%
[2]
  half-life: 3.25 min
[3]
  Vmax(app): 0.22
[4]
  inhibition at 100 µM: < 30%

## CC(=O)Oc1ccccc1C(=O)O[C@@H]1CO[C@H]2[C@@H]1OC[C@@H]2O
[2]
  half-life: 4.73 min
[3]
  Vmax(app): 0.25

## CC(=O)Oc1ccccc1C(=O)O [ASPIRIN]
[5]
  pIC50: 4.59
[3]
  T1/2: 120 min

## CC(=O)Oc1ccccc1C(=O)O[C@H]1CO[C@H]2[C@@H]1OC[C@H]2OC(=O)c1ccccc1O
[1]
  Activity: 74%
[6]
  half-life: 7.04 min
[7]
  half-life: 0.96 min
[8]
  half-life: 1.41 min
[9]
  Activity: 84%
[5]
  pIC50: 4.76
[10]
  half-life: 0.49 min
[11]
  half-life: 1.1 min
[12]
  Activity: 6%
[2]
  half-life: 4.9 min
[13]
  Activity: 69%
[14]
  Activity: 85%
[15]
  half-life: 2 min
[16]
  half-life: 4.6 min
[17]
  Activity: 72%
[18]
  half-life: 0.47 min
[3]
  Vmax(app): 0.17
[19]
  Activity: 73%
[20]
  half-life: 5.8 min
[21]
  Activity: 30%
[22]
  Activity: 81%
[23]
  half-life: 3.9 min
[24]
  half-life: 0.95 min
[25]
  Vmax(app): 1.75 M/min
[26]
  half-life: 0.56 min

## CC(=O)Oc1ccccc1C(=O)O[C@@H]1CO[C@H]2[C@@H]1OC[C@@H]2OC(=O)c1ccccc1O
[2]
  half-life: 4.21 min
[3]
  Vmax(app): 0.23

## CC(=O)Oc1ccccc1C(=O)O[C@H]1CO[C@H]2[C@@H]1OC[C@H]2OC(=O)c1ccccc1OC(C)=O
[1]
  Activity: 51%
[27]
  Activity: 61%
[5]
  pIC50: 4.47
[28]
  t1/2: 0.57 min
[2]
  half-life: 3.35 min
[29]
  half-life: 1.17 min
[3]
  Vmax(app): 0.3

## CC(=O)Oc1ccccc1C(=O)Oc1ccccc1
[3]
  T1/2: 1.3 min
